Columns and labels:
Dihydrofolate reductase = target: T1, Dihydrofolate reductase (Bos taurus, UniProt P00376); experiment: Inhibition of bovine liver DHFR preincubated for 2 mins followed by addition of FH2 as substrate and NADPH
T1 sequence (P00376 whole entry): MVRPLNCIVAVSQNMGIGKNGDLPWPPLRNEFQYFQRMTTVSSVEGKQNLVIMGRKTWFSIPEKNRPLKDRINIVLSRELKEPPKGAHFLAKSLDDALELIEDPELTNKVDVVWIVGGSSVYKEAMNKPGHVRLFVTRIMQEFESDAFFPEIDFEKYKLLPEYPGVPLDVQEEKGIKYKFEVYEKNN

[1] = Growth inhibition of human NCI-H522 cells at 10 uM after 48 hrs by SRB assay relative to control; assay type: functional; details: NCI-H522, 48 h, read-out: GI
How it was run: (§1)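 NCI 60-cell-line panel, nine tumor subpanels; compounds tested at a single dose of 10 μM in the primary screen.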

[2] = Growth inhibition of human K562 cells at 10 uM after 48 hrs by SRB assay relative to control; assay type: functional; details: K562, 48 h, read-out: GI; how it was run: as §1
[3] = Growth inhibition of human SKOV3 cells at 10 uM after 48 hrs by SRB assay relative to control; assay type: functional; details: SK-OV-3, 48 h, read-out: GI
How it was run: (§2)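 Primary screen across the full NCI 60 human tumour cell line panel, which covers nine tumour subpanels. A single dose of 10 μM was applied to each line, and growth was recorded for each cell line.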

[4] = Growth inhibition of human SK-MEL-5 cells at 10 uM after 48 hrs by SRB assay relative to control; assay type: functional; details: SK-MEL-5, 48 h, read-out: GI; how it was run: as §2
[5] = Growth inhibition of human NCI-H23 cells at 10 uM after 48 hrs by SRB assay relative to control; assay type: functional; details: NCI-H23, 48 h, read-out: GI; how it was run: as §1
[6] = Growth inhibition of human MDA-MB-231 cells at 10 uM after 48 hrs by SRB assay relative to control; assay type: functional; details: MDA-MB-231, 48 h, read-out: GI; how it was run: as §1
[7] = Growth inhibition of human T47D cells at 10 uM after 48 hrs by SRB assay relative to control; assay type: functional; details: read-out: GI; how it was run: as §2
[8] = Growth inhibition of human LOXIMVI cells at 10 uM after 48 hrs by SRB assay relative to control; assay type: functional; details: LOX IMVI, read-out: GI; how it was run: as §1
[9] = Growth inhibition of human NCI-322M cells at 10 uM after 48 hrs by SRB assay relative to control; assay type: functional; details: read-out: GI; how it was run: as §1
[10] = Growth inhibition of human OVCAR4 cells at 10 uM after 48 hrs by SRB assay relative to control; assay type: functional; details: OVCAR-4, 48 h, read-out: GI; how it was run: as §1
[11] = Growth inhibition of human Hs 578T cells at 10 uM after 48 hrs by SRB assay relative to control; assay type: functional; details: read-out: GI; how it was run: as §1
[12] = Growth inhibition of human MCF7 cells at 10 uM after 48 hrs by SRB assay relative to control; assay type: functional; details: MCF7, 48 h, read-out: GI; how it was run: as §1
[13] = Growth inhibition of human OVCAR3 cells at 10 uM after 48 hrs by SRB assay relative to control; assay type: functional; details: OVCAR-3, 48 h, read-out: GI; how it was run: as §1
[14] = Growth inhibition of human OVCAR8 cells at 10 uM after 48 hrs by SRB assay relative to control; assay type: functional; details: OVCAR-8, 48 h, read-out: GI; how it was run: as §1
[15] = Growth inhibition of human SF268 cells at 10 uM after 48 hrs by SRB assay relative to control; assay type: functional; details: SF-268, 48 h, read-out: GI; how it was run: as §1
[16] = Growth inhibition of human RXF393 cells at 10 uM after 48 hrs by SRB assay relative to control; assay type: functional; details: RXF 393, 48 h, read-out: GI; how it was run: as §1
[17] = Growth inhibition of human NCI/ADR-RES cells at 10 uM after 48 hrs by SRB assay relative to control; assay type: functional; details: read-out: GI; how it was run: as §1
[18] = Growth inhibition of human SF539 cells at 10 uM after 48 hrs by SRB assay relative to control; assay type: functional; details: SF-539, 48 h, read-out: GI; how it was run: as §1
[19] = Growth inhibition of human HL-60(TB) cells at 10 uM after 48 hrs by SRB assay relative to control; assay type: functional; details: HL-60, 48 h, read-out: GI
How it was run: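 NCI disease-oriented human tumour cell line screen: primary single-dose assay at 10 μM across the full 60-cell-line panel spanning nine tumour subpanels.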

[20] = Growth inhibition of human MOLT4 cells at 10 uM after 48 hrs by SRB assay relative to control; assay type: functional; details: MOLT-4, 48 h, read-out: GI; how it was run: as §1
[21] = Growth inhibition of human U251 cells at 10 uM after 48 hrs by SRB assay relative to control; assay type: functional; details: U-251, 48 h, read-out: GI; how it was run: as §2
[22] = Growth inhibition of human SF295 cells at 10 uM after 48 hrs by SRB assay relative to control; assay type: functional; details: SF-295, 48 h, read-out: GI; how it was run: as §1
[23] = Growth inhibition of human UACC62 cells at 10 uM after 48 hrs by SRB assay relative to control; assay type: functional; details: UACC-62, 48 h, read-out: GI; how it was run: as §2
[24] = Growth inhibition of human COLO205 cells at 10 uM after 48 hrs by SRB assay relative to control; assay type: functional; details: COLO 205, 48 h, read-out: GI; how it was run: as §1

Structure (SMILES) | IC50 (Dihydrofolate reductase) [nM] | inhibition of growth at 10 µM [1] [%] | inhibition of growth at 10 µM [2] [%] | inhibition of growth at 10 µM [3] [%] | inhibition of growth at 10 µM [4] [%] | inhibition of growth at 10 µM [5] [%] | inhibition of growth at 10 µM [6] [%] | inhibition of growth at 10 µM [7] [%] | inhibition of growth at 10 µM [8] [%] | inhibition of growth at 10 µM [9] [%] | inhibition of growth at 10 µM [10] [%] | inhibition of growth at 10 µM [11] [%] | inhibition of growth at 10 µM [12] [%] | inhibition of growth at 10 µM [13] [%] | inhibition of growth at 10 µM [14] [%] | inhibition of growth at 10 µM [15] [%] | inhibition of growth at 10 µM [16] [%] | inhibition of growth at 10 µM [17] [%] | inhibition of growth at 10 µM [18] [%] | inhibition of growth at 10 µM [19] [%] | other results
COc1cc(CSc2nc3ccc(Cl)cc3c(=O)n2-c2ccccc2)cc(OC)c1OC | 800 | 61.6 | 61.8 | < 10 | 18.8 | 21 | 37 | 29.1 | 20.7 | 14.3 | 18.3 | < 10 | 23.1 | 22.2 | 15.7 | 22.3 | 31.1 | 24.5 | 21.1 | < 10 | inhibition of growth at 10 µM [20]: 30.3%; inhibition of growth at 10 µM [21]: 11.4%; inhibition of growth at 10 µM [22]: 15.8%; inhibition of growth at 10 µM [23]: 35.9%; inhibition of growth at 10 µM [24]: 15.5%
COc1ccc(-n2c(SCc3cc(OC)c(OC)c(OC)c3)nc3ccc(Cl)cc3c2=O)cc1 | 3000 | 16.7 | 28.6 | < 10 | 15.1 | 20.2 | 36.8 | 23.9 | 18 | < 10 | 28.3 | 13.9 | 15.6 | < 10 | 13.7 | 15.2 | 25.9 | 10.7 | 12.7 | < 10 | inhibition of growth at 10 µM [20]: 27.6%; inhibition of growth at 10 µM [21]: < 10%; inhibition of growth at 10 µM [22]: 16.7%; inhibition of growth at 10 µM [23]: 33.9%; inhibition of growth at 10 µM [24]: < 10%
